# SIAE inh – inhibitors of human sialic acid acetylesterase SIAE | inhibition, % at 9.66 µM | actives 0.69% (n = 370,000) | AID 1053197 | Q9HAT2 | SIAE FP-Rh probe binding, fluorescence polarization;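 active = inhibition above a cutoff: mean of compounds within the control limits plus 3 SD of those, cut at about 17% in these data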;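 note: 0% = plate median of compound wells and 100% = probe without SIAE protein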
# mABHD4 FP – ABHD4 (mouse) inhibition, primary FP screen; Q8VD66; purified mABHD4, FP-Rh probe fluorescence polarization; actives 0.54% (n = 370,000); inhibition, % at 8.92 µM; AID 720543;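 active = inhibition exceeding the mean over every tested compound plus 3 SD, cut at about 30% in these data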;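 note: 0% = plate median of compound wells and 100% = S159A mutant with DMSO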
#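 Material: mouse ABHD4 enzyme, wild type; Benchmarks: S159A mutant high control, sample median low control; Buffer or medium: HEPES pH 7.0, NaCl, Pluronic buffer; Signal: fluorescence polarization; Read-out: percent inhibition of probe binding, normalized to plate controls; Timing: pre-incubation 45 min, probe exposure 60 min, at 25 °C; Dosing: 8.92 µM, single dose.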
# TCR-CD3 inh – blocks the human TCR-CD3 interaction; AID 651800; actives 0.37% (n = 360,000); TAMRA-labeled TCR probe fluorescence, biochemical; inhibition, % at 9.4 µM; in the data active = inhibition above about 19%;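 note: recombinant mutant TCR 2C K166C tagged with TAMRA read by polarization; 0% = receptor in buffer alone and 100% = receptor with positive control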
# DDE Tn6 FP inh – disrupts Tn6 cyclic peptide binding to fibrin D-Dimer-E complex | Fibrin DD(E) TRITC-Tn6 fluorescence polarization displacement | inhibition, % at 8.3 µM | actives 0.21% (n = 370,000);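 active = inhibition above a per-campaign cutoff: mean of compounds within control limits plus 3 SD, cut at about 15% in these data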;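 note: 0% = median of all compound wells on the plate and 100% = blocking peptide control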
# Target sequence (P02675 whole entry, looked up): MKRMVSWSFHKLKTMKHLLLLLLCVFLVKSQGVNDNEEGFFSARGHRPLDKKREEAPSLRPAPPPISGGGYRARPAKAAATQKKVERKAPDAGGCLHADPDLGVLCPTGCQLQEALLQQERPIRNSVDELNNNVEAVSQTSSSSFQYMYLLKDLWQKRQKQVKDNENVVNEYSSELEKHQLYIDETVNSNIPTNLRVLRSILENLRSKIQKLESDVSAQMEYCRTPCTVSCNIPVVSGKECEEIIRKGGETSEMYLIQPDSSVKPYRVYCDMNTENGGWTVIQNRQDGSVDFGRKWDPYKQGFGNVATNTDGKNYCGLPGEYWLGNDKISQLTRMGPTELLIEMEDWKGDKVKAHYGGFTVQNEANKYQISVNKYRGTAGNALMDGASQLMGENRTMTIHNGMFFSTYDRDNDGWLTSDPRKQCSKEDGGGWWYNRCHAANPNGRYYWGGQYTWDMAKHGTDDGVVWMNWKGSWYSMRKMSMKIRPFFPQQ
# DDE Tn7 FP inh – disrupts Tn7 cyclic peptide binding to fibrin D-Dimer-E complex | P02675 | FP displacement of FITC-Tn7 peptide from fibrin DD(E); 0% = median of compound wells per plate | inhibition, % at 8.3 µM | actives 0.13% (n = 370,000);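 active = inhibition above the mean of compounds falling within the control limits plus 3 SD of them, cut at about 14% in these data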;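 note: 0% = plate median of compound wells and 100% = 10 µM Aha-Tn7 peptide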
#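 Test system – human fibrin DD(E) · Times – 10 min preincubation, 3 h with tracer, room temperature · Detection – fluorescence polarization of the labelled Tn7 tracer · Measure – percent inhibition normalized to high-control wells · Benchmarks – high control wells with 10 µM unlabelled Aha-Tn7 peptide (full inhibition) · Repeats – singlicate testing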
# HTRA1 inh – inhibitors of human serine peptidase HTRA1. recombinant HTRA1, FP-rhodamine activity-based probe, fluorescence polarization. actives 0.5% (n = 340,000). inhibition, % at 5.96 µM; in the data active = inhibition above about 36%;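 note: 0% = enzyme with DMSO and 100% = wells lacking enzyme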
# mABHD4 conf – confirmation of mouse ABHD4 inhibitors; inhibition, % at 8.92 µM; AID 720658; purified mABHD4, FP-Rh probe fluorescence polarization; shares compounds with mABHD4 FP; actives 55% (n = 1,800);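 active = mean inhibition across replicates above the hit cutoff set in the primary screen, cut at about 30% in these data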;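 note: 0% = wild-type ABHD4 with DMSO and 100% = catalytically dead S159A mutant with DMSO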
# The depositor's hits bear a star; · = no result given. Sampled rows, rich in hits. Any-hit rate of the full collection: about 1.8%.
SMILES,SIAE inh,mABHD4 FP,TCR-CD3 inh,DDE Tn6 FP inh,DDE Tn7 FP inh,HTRA1 inh,mABHD4 conf
CN(C)c1ccc(N=Nc2ccccc2C(=O)OCC(=O)NC2CCCC2)cc1,5.7,17.8,1.8,2.2,1.3,23.0,·
N#C/C(=C(/O)c1ccc2c(c1)OCO2)c1nc2cc(C(F)(F)F)ccc2s1,1.9,32.8*,1.0,3.0,1.2,-1.0,10.4
COc1ccc(CN2CCN(Cc3c[nH]c4ccccc34)CC2)c(OC)c1,7.0,33.1*,-2.5,-1.3,0.6,3.4,6.6
COc1cccc(NC(=O)C/C(C)=N/NC(=O)c2ccccc2Cl)c1,2.9,-2.7,-6.5,2.0,-0.1,-2.0,·
CCOC(=O)c1c(-c2ccc(-c3ccccc3)cc2)csc1NC(=O)CNCCN(C)C,11.0,30.2*,-9.1,-11.9,-3.3,30.0,43.1*
CCOC(=O)c1c(C)n(C)c2cc(Br)c(O)c(O)c12,12.5,30.1*,-4.2,-2.8,-0.3,9.1,5.1
CC(C)OC(=O)C1=CNCC(C)(C)c2c1[nH]c1cc(F)ccc21,-2.8,25.2,·,0.7,6.6,·,·
COc1cccc(NC(=O)C2CCN(S(=O)(=O)c3ccc4[nH]c(=O)oc4c3)CC2)c1,-6.8,42.1*,-2.0,-7.6,-0.6,1.6,43.1*
CC(=O)Nc1ccc(C=NNc2ccc(S(=O)(=O)Nc3ccccc3C(=O)O)cc2[N+](=O)[O-])cc1,-2.7,54.9*,-4.8,-17.3,-0.6,35.0,76.9*
CC(=O)Nc1cccc(/C(C)=N/Nc2ccc(S(=O)(=O)Nc3ccccc3C(=O)O)cc2[N+](=O)[O-])c1,7.0,42.4*,4.6,-5.0,2.9,6.5,63.0*
O=C(N/N=C/c1c(O)n(-c2ccccc2Cl)c(=O)c2ccccc12)c1cccnc1,9.0,21.9,11.3,5.0,-1.7,30.9,·
COc1c(Br)cc(Br)cc1/C=N/NC(=O)c1ccncc1,-6.4,-9.4,11.1,0.4,7.5,-3.9,·
O=c1/c(=C/c2ccc(O)c([N+](=O)[O-])c2)sc2nc3ccccc3n12,-17.9,5.5,2.4,-7.2,-1.2,·,·
O=C1/C(=C/c2ccco2)SC(=S)N1CCC(=O)N1CCCCC1CCO (configuration not stated),2.9,29.7*,0.9,-1.3,0.2,27.0,3.6
Cc1cc(C)nc(N2CCN(C(=O)CSc3nc4ccccc4nc3N3CC(C)OC(C)C3)CC2)n1 (configuration not stated),-4.8,-1.4,·,-2.1,-3.8,·,·
COc1cc(/C=N/NC(=O)[C@H](Cc2c[nH]c3ccccc23)NC(=O)OCC(C)C)cc([N+](=O)[O-])c1O,33.5*,41.5*,6.3,-3.3,-4.3,15.9,49.1*
O=C(O)CCCN1C(=O)/C(=C/C=C/c2ccco2)SC1=S,7.8,42.9*,8.9,3.4,-3.4,26.4,9.8
O=C(OCCN1CCN(C2CN(Cc3cn(Cc4ccccc4F)nn3)S(=O)(=O)C2)CC1)c1cc2ccccc2o1 (configuration not stated),-4.5,-1.5,·,7.5,-5.6,·,·
N#Cc1c(N)sc2c1CCCCCC2,13.9,8.0,-2.2,2.1,-6.2,8.3,·
CC(CN1CCN(Cc2ccccc2)CC1)c1ccccc1 (configuration not stated),1.2,29.5*,-7.2,-6.3,-2.2,-2.6,6.3
O=C(O)c1cc(N/N=C/c2c[nH]c3ccccc23)ccc1Cl,8.2,32.0*,-6.1,-6.2,4.9,0.7,28.2
Cc1cc(N/N=C/c2ccc(Cl)cc2)nc(NCc2ccccc2)n1,6.5,10.8,2.0,-7.7,2.9,-38.1,·
CCOC(=O)/C=C/C(=O)OCc1csc(CC(=O)Nc2ccccc2C)n1,-1.7,29.9*,3.2,11.0,1.2,-7.0,39.9*
C[N+](C)(CCOc1ccccc1)Cc1ccccc1 (tested in a mixture with another compound),13.8,3.9,10.6,10.9,-3.5,7.0,·
O=C(O)C1CC=CCC1C(=O)N1CCN(c2nc(-c3ccccc3)c3ccccc3n2)CC1 (configuration not stated),3.1,10.3,1.0,-2.8,-4.4,-18.9,·
